# Screens: PubChem, Broad Institute
# Most compounds without a hit are left out; they make up all but 2.9% or so of the library.
# Cneo AK release: Cryptococcus neoformans cell lysis inducers, primary screen, AK release luminescence, single concentration; C. neoformans lysis, adenylate kinase release luminescence, 4 h; normalised: neutral wells 0, clomiphene wells 100; lysis activity, % at 15 µM; 360,000 tested, 0.2% active;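 active = mean lysis activity across replicates of at least 80%, whatever share of replicates individually reach that level; inactive = mean lysis activity below 80%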
#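 Material: C. neoformans cells | Amount: Yeast cell density of 5 × 10^6 cells/mL | Medium: Fresh YPD growth medium | Dosing: Single dose | Times: Static 4 h at 37 °C with compound, 1 h detection | Detection: AK luminescence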
# PAX8 reporter: inhibitors of PAX8-driven TPO luciferase reporter, primary screen, RMG-I cells, single concentration | SteadyGlo, 24 h | inhibition, % at 12.6 µM | 360,000 tested, 1.2% active;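 active = mean replicate inhibition at least 60% with every replicate also reaching 60%; inconclusive = only one of the two criteria is met; inactive = mean below 60% and not all replicates reaching 60%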;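 also: luciferase light reporting Pax8 driven TPO promoter activity; plate controls were median of neutral control wells for no effect and mitoxantrone controls for full effect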
# CDK5 p35 inh: inhibitors of human CDK5/p35 kinase, primary screen, biochemical, single concentration | AID 488839, 2010 | Recombinant CDK5/p35, ADP-Glo luminescence, 60 min | 330,000 tested, 0.01% active | inhibition, % at 10 µM | Cyclin-dependent kinase 5 (Homo sapiens) + Cyclin-dependent kinase 5 activator 1 (Homo …;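 active = highest replicate inhibition of at least 50% and at least 75% of replicates reaching 50%; inconclusive = only one of the two criteria met; inactive = both criteria failed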;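 also: plate controls were DMSO neutral control for no effect and GW8510 at 10 µM for full effect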
# Target sequence (Q00535 whole entry, looked up): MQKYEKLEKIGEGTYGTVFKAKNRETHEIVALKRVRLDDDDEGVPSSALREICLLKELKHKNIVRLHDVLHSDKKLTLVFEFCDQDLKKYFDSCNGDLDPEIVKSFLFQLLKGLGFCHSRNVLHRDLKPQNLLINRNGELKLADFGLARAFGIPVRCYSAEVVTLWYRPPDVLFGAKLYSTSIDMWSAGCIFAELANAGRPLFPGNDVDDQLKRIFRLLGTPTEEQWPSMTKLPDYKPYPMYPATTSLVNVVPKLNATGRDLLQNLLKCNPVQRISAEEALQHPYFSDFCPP
# Target sequence (Q15078 whole entry, looked up): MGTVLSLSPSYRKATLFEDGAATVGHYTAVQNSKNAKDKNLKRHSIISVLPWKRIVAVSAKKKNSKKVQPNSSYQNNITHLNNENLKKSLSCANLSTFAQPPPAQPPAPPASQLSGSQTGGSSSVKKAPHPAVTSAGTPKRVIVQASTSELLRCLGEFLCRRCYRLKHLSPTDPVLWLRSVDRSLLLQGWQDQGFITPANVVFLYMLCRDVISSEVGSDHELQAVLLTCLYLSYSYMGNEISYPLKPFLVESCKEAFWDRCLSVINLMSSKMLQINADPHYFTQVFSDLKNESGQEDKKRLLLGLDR
# dFosB act-1: activators of delta FosB homodimer, primary screen, biochemical, fluorescence polarization, TAMRA-CDK5 oligo, single point | Protein FosB (Mus musculus), P13346 | purified delta FosB; percent of positive-control signal above neutral wells | activation, % at 25 µM | 340,000 tested, 0.99% active | AID 493131, 2011;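 active = mean activation above about 17%, with every replicate also reaching it, limit read from the data, passing the limit was not always enough; inconclusive = only one of the two conditions met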
# HIV Env fusion: inhibitors of HIV-1 Env-driven cell-cell fusion, primary screen, HeLa-JRFL effector, CEM21 target cells, luciferase | 360,000 tested, 1.1% active | AID 651610, 2012 | inhibition, % at 12.3 µM;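 active = mean replicate inhibition score of at least 50 and every replicate individually at or above 50; inconclusive = only one of the two criteria met; inactive = mean below 50 and not all replicates reaching 50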;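 also: 0% = plate neutral controls and 100% = maraviroc near 300 nM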
# GSIS activator: GLuc luminescence reporter in INS-1E cells, primary screen for activators of glucose-dependent secretion of insulin. 370,000 tested, 0.61% active. INS-1E GLuc reporter insulin secretion, 2-3 h. activation, % at 16.6 µM;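 active = lowest replicate activation of at least 40%, so every replicate reaches that level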;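 also: 0% = median of neutral control wells and 100% = median of IBMX positive control wells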
# dFosB act-2: activators of mouse delta FosB DNA binding, confirmation, biochemical, fluorescence polarization, TAMRA-CDK5 oligo, cherry-picked samples | 2,400 tested, under 10 active | purified delta FosB; normalised: neutral wells 0, positive control 100 | AID 588690, 2011 | activation, % at 24.9 µM | shares compounds with dFosB act-1;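 active = highest replicate activation at or above 34% and every replicate reaching that threshold; inconclusive = meets only one of the two criteria; inactive = meets neither criterion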;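 also: higher polarization means more probe DNA bound by delta FosB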
# Starred values were filed as active, the others as inactive; i = inactive; ? = inconclusive; . = not tested or not shown; [ ] = dose if it differs, or a comment.
SMILES,Cneo AK release,PAX8 reporter,CDK5 p35 inh,dFosB act-1,HIV Env fusion,GSIS activator,dFosB act-2
Cc1cccc(-c2nsc(SCC(=O)Nc3ccc4c(c3)OCO4)n2)c1,.,-86,-1,20*,.,-20,0
COc1cccc(CNC(=O)[C@H]2[C@H](CO)[C@H]3Cn4c(ccc(-c5ccncc5)c4=O)[C@H]3N2C)c1,0,.,.,.,.,5,.
CC(C)NC(=O)Nc1cccc2c1O[C@@H](CN(C)C(=O)Nc1ccccc1)[C@H](C)CN([C@H](C)CO)C2=O,-4,2,.,.,-6[16.7 µM],6,.
N#C/C(=C\c1c(N2CCN(Cc3ccccc3)CC2)nc2ccccn2c1=O)S(=O)(=O)c1ccccc1,.,10,.,32*,-12,-7,3
COCC(=O)Nc1ccc2c(c1)C(=O)N(C)[C@H]1CC[C@@H](CC(=O)NCCCN(C)C)O[C@@H]1CO2,7,-31,.,.,.,12,.
C[C@@H]1CN([C@H](C)CO)C(=O)c2cccc(NS(=O)(=O)c3ccccc3)c2O[C@@H]1CN(C)CC1CC1,5,0,.,.,.,-3,.
C[C@H](O)C#Cc1cnc2c(c1)C(=O)N([C@@H](C)CO)C[C@H](C)[C@H](CN(C)C(=O)c1ccncc1)O2,2,.,.,.,-6[16.7 µM],9,.
COc1ccc(CNC(=O)C[C@@H]2CC[C@H](NC(=O)c3ccc4c(c3)OCO4)[C@H](CO)O2)cc1,11,6,.,.,-2[16.7 µM],1,.
COc1ccc(CCNCC(O)Cn2c3ccccc3c3ccccc32)cc1OC (configuration not stated),.,12,-2,21*,-23,-11,1
C[C@@H]1CCCCO[C@@H](CN(C)C(=O)Nc2ccc(F)cc2)[C@H](C)CN([C@@H](C)CO)C(=O)c2cc(NS(=O)(=O)c3ccc(Cl)cc3)ccc2O1,-3,37,.,.,-90[16.7 µM],-13,.
O=C(COC(=O)/C=C/c1cccc(C(F)(F)F)c1)NC(c1ccccc1)c1ccccc1,-2,2,-5,26*,21,24,5
O=C(CSc1nnc(-c2ccncc2)n1Cc1ccco1)Nc1nc(-c2ccccc2)cs1,0,8,-1,33*,33,.,-2
O=C(Nc1cc(Cl)ccc1-n1cncn1)c1ccc(Br)o1,.,26,0,36*,-29,14,1
CC(C)NC(=O)N[C@@H]1CC[C@@H](CCNC(=O)C2CC2)O[C@@H]1CO,3,-20,.,.,-16[16.7 µM],6,.
c1ccc(-c2csc3nnc(SCc4ccc5c(c4)OCO5)n23)cc1,0,10,5,-4,3,29,.
CN(c1ccc(C(=O)NCC2CCCO2)cc1)S(C)(=O)=O (configuration not stated),-1,.,-1,-9,.,-4,.
COc1ccccc1-c1nnc(NC(=O)c2ccc3c(c2)OCO3)s1,.,-4,-1,59*,-83,3,2
Cc1ccc(C)c(NC(=O)Cn2nc(-c3ccccc3)nc2-c2ccccc2)c1,.,-2,-2,55*,-53,.,-9
CCOC(=O)C1=CN(Cc2cccc(-c3cccnc3)c2)S(=O)(=O)N(CC)C1C (configuration not stated),1,-14,0,-7,-18,-32,.
Cc1[nH]c2ccccc2c1C(=O)CN1C(=O)C(=O)N(C2CCCC2)C1=O,4,-4,0,47*,-10,.,6
N#C/C(=C/c1ccc(F)cc1)c1nnc(NC(=O)c2ccccc2)s1,-5,-3,0,21*,12,12,-6
C[C@H]1CN([C@@H](C)CO)C(=O)c2cc(-c3cccc(F)c3)cnc2O[C@@H]1CN(C)C(=O)C1CCC1,1,-2,.,.,3[16.7 µM],-10,.
COc1ccc(C(=O)N2C[C@H]3[C@@H](c4ccccc42)[C@H](CO)N3Cc2ccc(Cl)cc2)cc1,13,33,.,.,.,-16,.
COc1ccc(N(CC(=O)Nc2ccc(F)c(Cl)c2)S(=O)(=O)c2c(C)noc2C)cc1,0,-20,0,28*,-54,.,2
O=C(O)c1nn(CC(=O)N2CCN(S(=O)(=O)c3ccc(Cl)cc3)CC2)c(=O)c2ccccc12,-5,-11,2,30*,-4,23,4
SMILES,Cneo AK release,PAX8 reporter,CDK5 p35 inh,dFosB act-1,HIV Env fusion,GSIS activator,dFosB act-2
C[C@H]1CN([C@@H](C)CO)C(=O)c2cc(NC(=O)c3ccncc3)ccc2O[C@H]1CN(C)C(=O)Nc1ccc(F)cc1,-1,-20,.,.,.,-15,.
COc1ccc(-c2nnn(CC(=O)NCc3ccc4c(c3)OCO4)n2)cc1OC,.,1,-4,29*,13,2,5
Cc1csc(NC(=O)CSc2nsc(SCC(=O)Nc3nc(C)cs3)c2C#N)n1,-3,.,2,25*,-216,.,3
O=[N+]([O-])c1ccccc1OCCOc1ccccc1[N+](=O)[O-],.,-82,0,23*,-41,5,1
CCCc1cc(=O)[nH]c(SCC(=O)Nc2cccc3ccccc23)n1,-1,14,-2,22*,-5,-5,2
O=C(Cn1nc(C(=O)O)c2ccccc2c1=O)Nc1cccc(S(=O)(=O)N2CCCCCC2)c1,.,9,5,32*,-24,.,-1
Oc1ccc(C[C@H]2CNC(=S)N2CC2CCCN2C[C@H](Cc2ccc(O)cc2)N2C[C@H](Cc3ccccc3)N(CC3CCCCCC3)C2=S)cc1 (some centres not stated),5,90*,1,72*,61*,4,3
Cn1c2ccccc2c2cnn(CC(=O)Nc3ccc(Cl)cc3)c(=O)c21,.,26,-1,26*,4,15,-1
CCN1Cc2c(/C=C/c3ccccc3)nc3ccc(OC)cc3c2N(c2cccc(Cl)c2)C1,.,18,1,21*,14,2,4
CCNC(=O)[C@@H]1[C@@H](CO)[C@@H]2Cn3c(ccc(C4=CCCCC4)c3=O)[C@@H]2N1Cc1ccccc1,44,.,.,.,.,-5,.
O=C(N/N=C/c1ccc(-c2ccccc2Cl)o1)c1ccccc1,.,-34,1,32*,-73,-14,0
CN(Cc1ccccc1)N=Nc1ccccc1,2,6,.,.,2,0,.
Cc1ccc(C(=O)c2oc3ccccc3c2NC(=O)c2cc(-c3cc(C)ccc3O)n[nH]2)cc1,-1,-12,0,1,-8,8,.
COC(=O)c1cc(NC(=O)c2ccc(Cn3cc(Cl)cn3)o2)cc(C(=O)OC)c1,1,.,-2,21*,.,.,-1
COc1ccc(CN(C)C[C@@H]2Oc3c(NS(=O)(=O)c4cn(C)cn4)cccc3C(=O)N([C@@H](C)CO)C[C@H]2C)cc1,-2,-11,.,.,.,-3,.
C[C@@H]1CCCCO[C@@H](CN(C)Cc2ccncc2)[C@H](C)CN([C@H](C)CO)C(=O)c2cc(NC(=O)C3CCCCC3)ccc2O1,0,10,.,.,-1[16.7 µM],-10,.
Cc1noc(C)c1NC(=O)N(C)C[C@H]1OCCCC[C@H](C)Oc2ccc(NS(=O)(=O)c3c(C)noc3C)cc2C(=O)N([C@@H](C)CO)C[C@H]1C,4,-14,.,.,12[16.7 µM],13,.
